Results on 16 compounds are retold here after PMC12415690 (RSC Advances, 2025).

In experiment [1] the test system is M. tuberculosis H37Rv strain (ATCC 27294). Nature of the experiment: Antitubercular activity, microplate Alamar Blue assay. To be noted: Mycobacterium tuberculosis, ATCC27294|H37RV, read-out: MIC μM. The class given is cell-based.
Experiment [2] concerns P. aeruginosa (ATCC 27853). Nature of the experiment: Antibacterial zone of inhibition. The class given is cell-based. To be noted: Pseudomonas aeruginosa, ATCC27853, read-out: Zone of inhibition in mm, P. aeruginosa (ATCC 27853). Put shortly:
(§1)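 Sterilised nutrient agar, […], was seeded with 18–24 h bacterial subcultures, mixed and poured into Petri dishes. Once the agar set, 6 mm wells were cut with a sterile cork borer and filled with test compound dissolved in DMSO at 100 μg mL−1. Plates were incubated at 37 °C for 24–48 h, and inhibition zones around each well were measured in mm. Ciprofloxacin was the reference standard.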

The next experiment relates to B. subtilis (ATCC 6051). Description: Antibacterial zone of inhibition. To be noted: 100 μg mL^−1; for zone of inhibition at 100 µg/mL: Bacillus subtilis, ATCC6051, read-out: Zone of inhibition in mm, B. subtilis (ATCC 6051), Gram positive; for Zone of inhibition in mm, B. subtilis (ATCC 6051): Gram positive. Format: cell-based, Bacillus subtilis. Summed up: as §1
In the next experiment the test system is S. aureus (ATCC 23235). Description: Antibacterial zone of inhibition. The class given is cell-based. To be noted: Staphylococcus aureus, ATCC23235, read-out: Zone of inhibition in mm, S. aureus (ATCC 23235). Put shortly:
as §1

In another experiment the test system is E. coli (ATCC 25922). Description: Antibacterial zone of inhibition. Format: cell-based. To be noted: Escherichia coli, ATCC25922, read-out: Zone of inhibition in mm, E. coli (ATCC 25922). Put shortly: as §1

Converted amounts (≈) assume the structure as drawn.

Usually MIC stands for the smallest concentration in the dilution series that meets the test's criterion for growth inhibition. A word on the zone of inhibition: it is the size of the clear area around the sample on an inoculated plate. As to `CC(=O)c1sc(N/N=C/c2c(-c3ccc(Br)cc3)nc3ncccn23)nc1C` [Compound K19, (E)-1-(2-(2-((2-(4-bromophenyl)imidazo[1,2-a]pyrimidin-3-yl)methylene)hydrazineyl)-4-methylthiazol-5-yl)ethan-1-one], in experiment [1], the MIC was 13.8 µM (≈ 6.27 µg/mL). Further, the zone of inhibition at 100 µg/mL in experiment [2] is 20 mm; in the experiment on B. subtilis (ATCC 6051), 12 mm; in the experiment on S. aureus (ATCC 23235) it was 12 mm.

Consider `CCOC(=O)/C=C1/SC(N/N=C/c2c(-c3ccc(Cl)cc3)nc3ncccn23)=NC1=O` [Compound K25, Ethyl(E)-2-(2-(2-((E)-(2-(4-chlorophenyl)imidazo[1,2-a]pyrimidin-3-yl)methylene) hydrazineyl)-4-oxothiazol-5(4H)-ylidene)acetate], for which the minimal inhibitory concentration (MIC) in experiment [1] was 55 µM (≈ 25 µg/mL). Besides, the zone of inhibition at 100 µg/mL in experiment [2] is 20 mm; in the experiment on E. coli (ATCC 25922), 21 mm; in the experiment with B. subtilis (ATCC 6051) it was 15 to 20 mm; in the experiment with S. aureus (ATCC 23235) it was 21 mm. Moreover, the “Zone of inhibition in mm, B. subtilis (ATCC 6051)” value in the experiment on B. subtilis (ATCC 6051) came out at 20 mm.

`COc1ccc(-c2nc3ncccn3c2/C=N/Nc2nc(C)c(C(C)=O)s2)cc1` [Compound K16, (E)-1-(2-(2-((2-(4-methoxyphenyl)imidazo[1,2-a]pyrimidin-3-yl)methylene)hydrazineyl)-4-methylthiazol-5-yl)ethan-1-one]: the MIC in experiment [1] worked out at 30.8 µM (≈ 12.5 µg/mL). In addition, the values for the zone of inhibition at 100 µg/mL (in experiment [2]; in the experiment with S. aureus (ATCC 23235)) were 11 mm and 18 mm, respectively.

On to `NC(=O)c1cnccn1` [PZA, pyrazinamide, reference compound], for which the minimum inhibitory concentration (MIC) in experiment [1] turned out to be 25.3 µM (≈ 3.12 µg/mL).

As for `CC(=O)c1sc(N/N=C/c2c(-c3ccccc3)nc3ncccn23)nc1C` [Compound K21, (E)-1-(4-methyl-2-(2-((2-phenylimidazo[1,2-a]pyrimidin-3-yl)methylene)hydrazineyl)thiazol-5-yl)ethan-1-one], the minimal inhibitory concentration (MIC) in experiment [1] was 33.2 µM (≈ 12.5 µg/mL). In addition, the zone of inhibition at 100 µg/mL in the experiment on B. subtilis (ATCC 6051) turned out to be 13 mm; in the experiment on S. aureus (ATCC 23235), 19 mm.

Regarding `CCOC(=O)c1cnc(N/N=C/c2c(-c3ccc(C)cc3)nc3ncccn23)s1` [Compound K8, Ethyl(E)-2-(2-((2-(p-tolyl)imidazo[1,2-a]pyrimidin-3-yl)methylene)hydrazineyl)thiazole-5-carboxylate], the MIC in experiment [1] amounted to 7.68 µM (≈ 3.12 µg/mL). For the same compound, the zone of inhibition at 100 µg/mL came out at 19 mm in experiment [2], 17 mm in the experiment on E. coli (ATCC 25922) and 12 mm with S. aureus (ATCC 23235).

As to `CCOC(=O)c1sc(N/N=C/c2c(-c3ccc(Br)cc3)nc3ncccn23)nc1C` [Compound K5, Ethyl(E)-2-(2-((2-(4-bromophenyl)imidazo[1,2-a]pyrimidin-3-yl)methylene)hydrazineyl)-4-methylthiazole-5-carboxylate], in experiment [1], the MIC was determined as 12.9 µM (≈ 6.27 µg/mL). Moreover, the zone of inhibition at 100 µg/mL turned out to be 13 mm in experiment [2], 14 mm with E. coli (ATCC 25922), 13 mm in the experiment with B. subtilis (ATCC 6051) and 11 mm in the experiment on S. aureus (ATCC 23235).

Consider `CCOC(=O)c1cnc(N/N=C/c2c(-c3ccccc3)nc3ncccn23)s1` [Compound K14, Ethyl(E)-2-(2-((2-phenylimidazo[1,2-a]pyrimidin-3-yl)methylene)hydrazineyl)thiazole-5-carboxylate], for which the MIC in experiment [1] was determined as 31.9 µM (≈ 12.5 µg/mL). In addition, the zone of inhibition at 100 µg/mL in experiment [2] stood at 15 mm; in the experiment on E. coli (ATCC 25922), 12 mm; with B. subtilis (ATCC 6051), 14 mm; in the experiment on S. aureus (ATCC 23235), 15 mm.

Take `CCOC(=O)c1sc(N/N=C/c2c(-c3ccc(C#N)cc3)nc3ncccn23)nc1C` [Compound K6, Ethyl(E)-2-(2-((2-(4-cyanophenyl)imidazo[1,2-a]pyrimidin-3-yl)methylene)hydrazineyl)-4-methylthiazole-5-carboxylate]: the MIC in experiment [1] came out at 29 µM (≈ 12.5 µg/mL). Besides, the zone of inhibition at 100 µg/mL in experiment [2] came out at 15 mm; with E. coli (ATCC 25922), 10 mm; in the experiment with B. subtilis (ATCC 6051), 14 mm; in the experiment on S. aureus (ATCC 23235), 17 mm.

As for `[H]/N=C(/N)N[C@H]1[C@H](O)[C@@H](O)[C@H](O[C@@H]2O[C@@H](C)[C@](O)(C=O)[C@H]2O[C@@H]2O[C@@H](CO)[C@H](O)[C@@H](O)[C@@H]2NC)[C@@H](N/C(N)=N\[H])[C@@H]1O` [STM, streptomycin, reference compound], the minimal inhibitory concentration (MIC) in experiment [1] is 10.7 µM (≈ 6.25 µg/mL).

Turning to `CCOC(=O)/C=C1/SC(N/N=C/c2c(-c3ccc(C)cc3)nc3ncccn23)=NC1=O` [Compound K22, Ethyl(E)-2-(4-oxo-2-(2-((E)-(2-(p-tolyl)imidazo[1,2-a]pyrimidin-3-yl)methylene) hydrazineyl)thiazol-5(4H)-ylidene)acetate], the MIC in experiment [1] was 28.8 µM (≈ 12.5 µg/mL). Besides, the zone of inhibition at 100 µg/mL is 13 mm in experiment [2], 24 mm in the experiment on E. coli (ATCC 25922), 15 to 20 mm with B. subtilis (ATCC 6051) and 15 mm in the experiment on S. aureus (ATCC 23235). Also, the “Zone of inhibition in mm, B. subtilis (ATCC 6051)” value with B. subtilis (ATCC 6051) came out at 15 mm.

Regarding `CCOC(=O)/C=C1/SC(N/N=C/c2c(-c3ccc(Br)cc3)nc3ncccn23)=NC1=O` [Compound K26, Ethyl(E)-2-(2-(2-((E)-(2-(4-bromophenyl)imidazo[1,2-a]pyrimidin-3-yl)methylene) hydrazineyl)-4-oxothiazol-5(4H)-ylidene)acetate], the MIC in experiment [1] amounted to 50.2 µM (≈ 25.1 µg/mL). Also, the zone of inhibition at 100 µg/mL in the experiment with B. subtilis (ATCC 6051) and in the experiment on S. aureus (ATCC 23235) was 15 mm throughout.

`CCOC(=O)/C=C1/SC(N/N=C/c2c(-c3ccc(OC)cc3)nc3ncccn23)=NC1=O` [Compound K23, Ethyl(E)-2-(2-(2-((E)-(2-(4-methoxyphenyl)imidazo[1,2-a]pyrimidin-3-yl)methylene) hydrazineyl)-4-oxothiazol-5(4H)-ylidene)acetate]: the MIC in experiment [1] was determined as 111 µM (≈ 50 µg/mL). Further, the zone of inhibition at 100 µg/mL is 18 mm in experiment [2], 24 mm in the experiment on E. coli (ATCC 25922) and 16 mm with S. aureus (ATCC 23235).

As to `CCOC(=O)/C=C1/SC(N/N=C/c2c(-c3ccc(F)cc3)nc3ncccn23)=NC1=O` [Compound K24, Ethyl(E)-2-(2-(2-((E)-(2-(4-fluorophenyl)imidazo[1,2-a]pyrimidin-3-yl)methylene) hydrazineyl)-4-oxothiazol-5(4H)-ylidene)acetate], the MIC in experiment [1] turned out to be 28.5 µM (≈ 12.5 µg/mL).

Consider `CC(=O)c1sc(N/N=C/c2c(-c3ccc(F)cc3)nc3ncccn23)nc1C` [Compound K17, (E)-1-(2-(2-((2-(4-fluorophenyl)imidazo[1,2-a]pyrimidin-3-yl)methylene)hydrazineyl)-4-methylthiazol-5-yl)ethan-1-one], for which the MIC in experiment [1] came to 7.91 µM (≈ 3.12 µg/mL). The zone of inhibition at 100 µg/mL in experiment [2] turned out to be 11 mm; with B. subtilis (ATCC 6051), 14 mm; in the experiment on S. aureus (ATCC 23235), 20 mm.

`CC(=O)c1sc(N/N=C/c2c(-c3ccc(C)cc3)nc3ncccn23)nc1C` [Compound K15, (E)-1-(4-methyl-2-(2-((2-(p-tolyl)imidazo[1,2-a]pyrimidin-3-yl)methylene)hydrazineyl)thiazol-5-yl)ethan-1-one]: the MIC in experiment [1] was found to be 32 µM (≈ 12.5 µg/mL). Also, the zone of inhibition at 100 µg/mL in experiment [2] is 14 mm; in the experiment with E. coli (ATCC 25922), 15 mm; in the experiment with B. subtilis (ATCC 6051), 13 mm; with S. aureus (ATCC 23235) it was 12 mm.
